The RNAGym collection of RNA variant scans (doi:10.1126/science.aae0568)
Fewer inactive variants are shown than the library holds.

B1: tRNA (parent)
chain: GUUCCGUUGGCGUAAUGGUAACGCGUCUCCCUCCUAAGGAGAAGACUGCGGGUUCGAGUCCCGUACGGAACG

Variants of: B1
Test: yeast fitness relative to wild type (ratio to wild type); higher = fitter; tRNA-Arg(CCU), competitive growth, 37 C, YPD
Outline: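 For this measurement, the tRNA-Arg(CCU) gene was varied by chemical synthesis at a 3% per-site mutation rate across 69 sites, and each variant was placed at the native genomic locus in Saccharomyces cerevisiae. The pooled strains went through a 24-hour competition in YPD at 37°C in six parallel replicates, with amplicons from start and end populations read by 100-nucleotide paired-end sequencing. Darwinian fitness relative to wild type followed from the change in each genotype's frequency. Genotypes needed ≥ 100 starting reads, and estimates < 0.5 were set to 0.5.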

Row | Variant | yeast fitness
1 | U7G C46U C60A | ≤ 0.5
2 | U7G C49A | 0.665
3 | U7G C49A C61U G67C | ≤ 0.5
4 | U7G C49U A57U | ≤ 0.5
5 | U7G C55A | 0.665
6 | U7G C55U | 0.855
7 | U7G C55U G56C G63U | 0.602
8 | U7G C60A A69G | ≤ 0.5
9 | U7G C60A A70C | 0.551
10 | U7G C61U | 0.78
11 | U7G C61U C66A | 0.626
12 | U7G C61U G63A C66A | ≤ 0.5
13 | U7G C62A | 0.612
14 | U7G C62G A69G | ≤ 0.5
15 | U7G C66A | 0.573
16 | U7G C66U | 0.893
17 | U7G G9A C30G G51C | ≤ 0.5
18 | U7G G9A C31G A36G C62U | ≤ 0.5
19 | U7G G9A C31G A36G G68C | ≤ 0.5
20 | U7G G10A C11G C27U A40U | 0.538
21 | U7G G10A C27U G68A | ≤ 0.5
22 | U7G G10C A43U C55U | ≤ 0.5
23 | U7G G10C C22G | ≤ 0.5
24 | U7G G10C C22G C55A | ≤ 0.5

Row | Variant | yeast fitness
25 | U7G G10C C29A C55U A69U | 0.534
26 | U7G G10C C33U C60G G67A | ≤ 0.5
27 | U7G G12C A14C A15G A37C A57U | ≤ 0.5
28 | U7G G18C | 0.686
29 | U7G G23A A36U G39C | ≤ 0.5
30 | U7G G23C C24A C30G A36U C61U A65U | ≤ 0.5
31 | U7G G23C C30G A36U C61U | ≤ 0.5
32 | U7G G23U C27G U28G C60A | ≤ 0.5
33 | U7G G25A | 0.799
34 | U7G G25C A40U | 0.556
35 | U7G G25C G67A | 0.682
36 | U7G G38C | 0.591
37 | U7G G38C C60G | ≤ 0.5
38 | U7G G39A | 0.874
39 | U7G G39A C55U U59G G68C | ≤ 0.5
40 | U7G G39A C66U | ≤ 0.5
41 | U7G G39C | 0.632
42 | U7G G39C A42G | ≤ 0.5
43 | U7G G39C A70U | 0.553
44 | U7G G41A G48A | 0.911
45 | U7G G41C C49G U59G G63A C66U | ≤ 0.5
46 | U7G G41C G58C U59C | ≤ 0.5
47 | U7G G50A | 0.858
48 | U7G G50C G67C | ≤ 0.5

Row | Variant | yeast fitness
49 | U7G G51C | 0.644
50 | U7G G52A | 0.723
51 | U7G G56C C60U G67C | ≤ 0.5
52 | U7G G63A | 0.888
53 | U7G G63A A65G | 0.828
54 | U7G G67A | 0.826
55 | U7G G68A | 0.821
56 | U7G U8A A14G | 0.525
57 | U7G U8A A14G C62U A65U | ≤ 0.5
58 | U7G U8A U32C G51C C60U C61U C62U | 0.599
59 | U7G U8C C11G C34U G41A | 0.547
60 | U7G U8G A70U | ≤ 0.5
61 | U7G U13A A42G C66G G67C | ≤ 0.5
62 | U7G U13A A69U | 0.629
63 | U7G U13C A36U G50C U54C | ≤ 0.5
64 | U7G U13C A37U | ≤ 0.5
65 | U7G U13C A57U | ≤ 0.5
66 | U7G U16C C30A | ≤ 0.5
67 | U7G U19C U64C | 0.954
68 | U7G U26A G63A | ≤ 0.5
69 | U7G U26C A42U C46U C66U | ≤ 0.5
70 | U7G U26C A43G C49U | ≤ 0.5
71 | U7G U26C C31A G38C | 0.561
72 | U7G U26G C33G U59A U64C | 0.502

Row | Variant | yeast fitness
73 | U7G U28G | 0.635
74 | U7G U28G C34U G38A | ≤ 0.5
75 | U7G U32A C61G | ≤ 0.5
76 | U7G U32C | 0.992
77 | U7G U32C A40G | 0.559
78 | U7G U32C A65G | 0.795
79 | U7G U32C C34G A43U | ≤ 0.5
80 | U7G U32C C46G | 0.62
81 | U7G U32G | 0.569
82 | U7G U47A C61A | 0.781
83 | U7G U59C | 0.871
84 | U7G U59C A69U | 0.717
85 | U7G U59G A69C | ≤ 0.5
86 | U8A A14C C31A G41C C49A G56A | 0.668
87 | U8A A14C C31A G41C C49A G56A G67C | ≤ 0.5
88 | U8A A14C C31A G41C G63U U64A | 0.776
89 | U8A A14C G17C C24U A45U G67C | ≤ 0.5
90 | U8A A14G A20U G63C C66G | ≤ 0.5
91 | U8A A14G C24G A45C C62U | ≤ 0.5
92 | U8A A14G C24G A45C U64A | ≤ 0.5
93 | U8A A14G C24G G56A | ≤ 0.5
94 | U8A A14G G39C | ≤ 0.5
95 | U8A A14U | 0.534
96 | U8A A14U C22U | 0.592

Row | Variant | yeast fitness
97 | U8A A14U G17A C27U | ≤ 0.5
98 | U8A A14U G17A G25A | ≤ 0.5
99 | U8A A15C | 0.631
100 | U8A A15C A21U | ≤ 0.5
101 | U8A A15C G18C | 0.575
102 | U8A A15C G18C C49U C62U | ≤ 0.5
103 | U8A A15C G18C C49U U64A A69U | 0.651
104 | U8A A15C U26A C33A C61A U64A | ≤ 0.5
105 | U8A A15G | 0.665
106 | U8A A15G C27A G56A | ≤ 0.5
107 | U8A A15G C27A G67A | ≤ 0.5
108 | U8A A15G C27A U47G G68U | ≤ 0.5
109 | U8A A15G G50C C55U C60G A69G | ≤ 0.5
110 | U8A A15U | 0.587
111 | U8A A15U A20C A45G | ≤ 0.5
112 | U8A A15U A20U G25C C29A A40C G50A | ≤ 0.5
113 | U8A A15U A21G C34A A37G | 0.51
114 | U8A A15U C27G A36G | 0.569
115 | U8A A15U C27G A36G G38U | ≤ 0.5
116 | U8A A15U C29U G38C | ≤ 0.5
117 | U8A A15U C34U U64G | ≤ 0.5
118 | U8A A20C A42U | ≤ 0.5
119 | U8A A20C U35A G38C A69C | 0.535
120 | U8A A20U G56A G67A | ≤ 0.5

Row | Variant | yeast fitness
121 | U8A A21G C24A C30A A45U C49A | 0.765
122 | U8A A21G C24A C30A A45U C49A A65U | ≤ 0.5
123 | U8A A21G C24A C30A A45U U47C C49A | 0.572
124 | U8A A21U C27G C30A | ≤ 0.5
125 | U8A A21U C55A | ≤ 0.5
126 | U8A A36C C62A | ≤ 0.5
127 | U8A A36G A40C U47A | ≤ 0.5
128 | U8A A36G G38C G52C A57U A69U A70G | ≤ 0.5
129 | U8A A36G G44A | 0.527
130 | U8A A36G G67C | ≤ 0.5
131 | U8A A36U | 0.559
132 | U8A A36U C55G U59C A69C | 0.794
133 | U8A A36U G39A C66U | ≤ 0.5
134 | U8A A36U G68C | ≤ 0.5
135 | U8A A37C | 0.679
136 | U8A A37C A43U | 0.541
137 | U8A A37C A43U G63A | 0.561
138 | U8A A37C U53C | 0.545
139 | U8A A37G | ≤ 0.5
140 | U8A A37G A42U U54C | ≤ 0.5
141 | U8A A37G A43G U59A | 0.582
142 | U8A A40G A42U A45U U59G G68A | ≤ 0.5
143 | U8A A40G C49G U54A C55A | ≤ 0.5
144 | U8A A40G C62A | ≤ 0.5

Row | Variant | yeast fitness
145 | U8A A40G U64C | 0.623
146 | U8A A40U | 0.707
147 | U8A A40U A43U A65C | ≤ 0.5
148 | U8A A42C | 0.648
149 | U8A A42U A43U | 0.58
150 | U8A A42U U59A | ≤ 0.5
151 | U8A A43C A65U | ≤ 0.5
152 | U8A A43U | 0.763
153 | U8A A43U A70G | 0.532
154 | U8A A43U C49U C55A | ≤ 0.5
155 | U8A A45C | 0.692
156 | U8A A45G A65U | ≤ 0.5
157 | U8A A45U | 0.818
158 | U8A A65C | 0.837
159 | U8A A65G | 0.855
160 | U8A A65U | 0.708
161 | U8A A70C | 0.776
162 | U8A C11A | 0.674
163 | U8A C11A C24A C29A C34U C61G | ≤ 0.5
164 | U8A C11A C24U A40U | ≤ 0.5
165 | U8A C11A C66U | 0.585
166 | U8A C11G A65G | 0.857
167 | U8A C11G G56A | 0.583
